In PMC2606940 (The Journal of General Physiology, 2009):
Where a chain is given by its changes, count along the chain named. Where two headings read alike, the source gives them in different places.

What was measured:
CLC-0 E166S mutant = biological target: T1, CLC-0 E166S mutant (Torpedo marmorata, UniProt P21564, C212S/E166S); assay type: cell-based; details: read-out: Apparent affinity (K1/2)
T1 sequence (P21564 1-805 E166S/C212S): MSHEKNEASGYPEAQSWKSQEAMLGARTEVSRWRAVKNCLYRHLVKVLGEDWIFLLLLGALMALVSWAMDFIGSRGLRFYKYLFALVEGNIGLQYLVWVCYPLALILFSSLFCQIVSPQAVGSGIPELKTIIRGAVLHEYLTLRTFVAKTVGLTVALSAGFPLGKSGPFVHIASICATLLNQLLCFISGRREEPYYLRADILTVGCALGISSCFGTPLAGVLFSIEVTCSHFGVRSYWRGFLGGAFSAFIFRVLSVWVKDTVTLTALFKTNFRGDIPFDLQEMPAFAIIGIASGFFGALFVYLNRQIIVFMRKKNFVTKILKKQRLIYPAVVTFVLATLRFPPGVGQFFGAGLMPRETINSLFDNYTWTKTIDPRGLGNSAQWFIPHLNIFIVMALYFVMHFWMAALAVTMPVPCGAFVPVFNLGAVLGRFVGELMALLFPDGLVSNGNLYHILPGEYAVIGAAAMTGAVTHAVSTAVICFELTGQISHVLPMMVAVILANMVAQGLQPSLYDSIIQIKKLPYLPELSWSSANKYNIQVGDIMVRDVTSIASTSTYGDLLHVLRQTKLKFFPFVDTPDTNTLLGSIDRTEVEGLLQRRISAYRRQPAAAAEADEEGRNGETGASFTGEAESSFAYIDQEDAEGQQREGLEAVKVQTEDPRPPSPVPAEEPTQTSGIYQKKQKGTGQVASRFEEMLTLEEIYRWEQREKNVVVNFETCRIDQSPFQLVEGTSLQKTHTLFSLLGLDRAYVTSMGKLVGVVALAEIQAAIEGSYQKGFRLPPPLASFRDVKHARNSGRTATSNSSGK
Method in brief: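 CLC-0 mutants (C212S background) were lipofectamine-transfected into HEK293 cells and recorded 1–3 d later from inside-out patches. Pipette and bath contained 130 mM NaCl, 5 MgCl2, 10 HEPES and 1 EGTA (pH 7.4). Test compound was perfused onto the cytoplasmic side. A +80 mV prepulse preceded steps to steady state. The last-10-ms current was normalized to bracketing blocker-free controls and fitted to a Langmuir function for K1/2.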

CLC-0 E166L mutant = biological target: T2, CLC-0 E166L mutant (Torpedo marmorata, UniProt P21564, C212S/E166L); assay type: cell-based; details: for IC50: read-out: Apparent affinity (K1/2)
T2 sequence (P21564 1-805 E166L/C212S): T1 sequence (P21564 1-805 E166S/C212S) with S166L
Method in brief: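 CLC-0 mutants in the C212S background were transfected into HEK293 cells with lipofectamine and recorded 1–3 d later as excised inside-out patches. Both sides held 130 mM NaCl, 5 mM MgCl2, 10 mM HEPES and 1 mM EGTA, pH 7.4. CPA was perfused continuously onto the cytoplasmic face. Steady-state current over the last 10 ms was normalized to bracketing blocker-free controls and fitted to a Langmuir function for K1/2. Values are mean ± SEM of ~4–6 patches.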

Row | Compound | IC50 (CLC-0 E166S mutant; −40 mV) [µM] | IC50 (CLC-0 E166S mutant; −60 mV) [µM] | IC50 (CLC-0 E166S mutant; −80 mV) [µM] | IC50 (CLC-0 E166S mutant; −100 mV) [µM] | IC50 (CLC-0 E166S mutant; −120 mV) [µM] | IC50 (CLC-0 E166S mutant; −140 mV) [µM] | IC50 (CLC-0 E166S mutant; −160 mV) [µM] | IC50 (CLC-0 E166L mutant; −40 mV) [µM] | IC50 (CLC-0 E166L mutant; −60 mV) [µM] | IC50 (CLC-0 E166L mutant; −80 mV) [µM] | IC50 (CLC-0 E166L mutant; −100 mV) [µM] | IC50 (CLC-0 E166L mutant; −120 mV) [µM] | IC50 (CLC-0 E166L mutant; −140 mV) [µM] | IC50 (CLC-0 E166L mutant; −160 mV) [µM] | block of current (CLC-0 E166L mutant; 0.3 mM CPA, −160 mV) [%]
1 | CCCCCCCC(=O)O [octanoate] | 855 ± 37 | 403 ± 22 | 198 ± 11 | 100 ± 9 | 50 ± 3 | 26 ± 3 | 16 ± 2 | 342 ± 53 | 192 ± 22 | 106 ± 10 | 57 ± 5 | 32 ± 3 | 18 ± 2 | 11 ± 1 | 
2 | O=C(O)COc1ccc(Cl)cc1 [CPA, p-chlorophenoxy acetate] | 641 ± 36 | 342 ± 15 | 179 ± 7 | 104 ± 4 | 58 ± 3 | 35 ± 2 | 21 ± 1 | 4640 ± 190 | 2610 ± 80 | 1460 ± 30 | 800 ± 20 | 470 ± 10 | 280 ± 10 | 180 ± 10 | ~60
